# Calb FLC: C. albicans growth inhibition with fluconazole, primary screen, CaCi-2 strain, Alamar Blue fluorescence; C. albicans CaCi-2 (fluconazole-resistant clinical isolate) + fluconazole, 48 h; growth inhibition, % (concentration not given with the values); hit rate 0.57% among 300,000;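 active = growth inhibition above about 58% in most replicates, limit read from the data, passing the limit was not always enough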;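 also: all wells also contain fluconazole at 8 µg/ml as a sub-toxic cotreatment; 0% = median of DMSO wells and 100% = median of geldanamycin control wells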
# GalR3 antag: GalR3 antagonists in HEK293 cells, primary screen, cell-based, fluorescence readout; Galanin receptor type 3 (Homo sapiens), O60755; AID 651719, 2012; hit rate 0.44% among 360,000; HEK293 GalR3-CNG cAMP membrane potential fluorescence; galR3 body fused to GalR1 C-terminus; inhibition, % at 3 µM;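 active = inhibition above the screen-wide average plus 3 SD, cut at about 13% in these data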;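 also: forskolin and galanin both at EC90 stimulate the cells; cAMP rise reported by CNG channel membrane potential dye signal; 0% = forskolin plus galanin with DMSO and 100% = forskolin alone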
# Target sequence (O60755 1-299 limits assumed): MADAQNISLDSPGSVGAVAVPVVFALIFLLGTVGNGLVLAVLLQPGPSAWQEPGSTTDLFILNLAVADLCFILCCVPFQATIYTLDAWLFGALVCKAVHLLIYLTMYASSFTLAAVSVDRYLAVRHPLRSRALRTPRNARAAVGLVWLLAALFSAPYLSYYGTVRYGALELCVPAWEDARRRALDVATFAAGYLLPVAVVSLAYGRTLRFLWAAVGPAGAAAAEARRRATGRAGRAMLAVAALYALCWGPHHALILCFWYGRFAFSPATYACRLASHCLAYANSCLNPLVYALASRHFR
# H9c2 TAG inh: inhibitors of triacylglycerol accumulation, primary screen, cell-based, uHTS, fluorescence, H9c2; H9c2 cells, Nile Red lipid (TAG) fluorescence; cells loaded with 200 µM oleic acid; inhibition, % at 12.5 µM; hit rate 0.66% among 230,000;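 active = pattern-corrected inhibition of lipid staining of at least 50% with the nuclear-stain viability signal not falling by more than 50%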;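 also: 0% = DMSO wells and 100% = triacsin C control wells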
# MC4R ag barr: MC4R agonists recruiting beta-arrestin, primary screen, cell-based, luminescence, agonist arm of biased-ligand search; U2OS MC4R beta-arrestin complementation; percent of melanotan II response, DMSO zero; activation, % at 8.9 µM; hit rate 0.98% among 360,000; AID 540308, 2011;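 active = activation above a per-plate cutoff, the mean activation of sample wells on that plate plus 3 SD, cut at about 8% in these data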
# Target sequence (P32245 whole entry, looked up): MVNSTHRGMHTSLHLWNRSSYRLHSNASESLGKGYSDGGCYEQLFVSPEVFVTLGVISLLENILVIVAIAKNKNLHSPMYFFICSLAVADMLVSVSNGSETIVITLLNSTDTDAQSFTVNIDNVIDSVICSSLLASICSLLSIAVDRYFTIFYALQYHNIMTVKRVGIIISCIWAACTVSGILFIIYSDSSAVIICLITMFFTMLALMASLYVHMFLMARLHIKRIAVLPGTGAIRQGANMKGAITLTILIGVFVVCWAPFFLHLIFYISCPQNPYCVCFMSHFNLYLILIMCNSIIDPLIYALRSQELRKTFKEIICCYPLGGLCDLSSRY
# MC4R antag cAMP: MC4R antagonists of cAMP signaling, primary screen, cell-based, TR-FRET, antagonist arm of biased-ligand search | Melanocortin receptor 4 (Homo sapiens), P32245 | MC4R-expressing cells, MTII-stimulated cAMP, LANCE TR-FRET | inhibition, % at 6.5 µM | hit rate 0.48% among 360,000 | AID 540295, 2011;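 active = inhibition above its plate's cutoff, the mean of tested wells on that plate plus 3 SD, cut at about 29% in these data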;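 also: 0% = Melanotan II alone and 100% = Melanotan II plus saturating MCL0020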
#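 Material: human MC4R-expressing U2OS cells. Probe or stimulus: Melanotan II challenge. Dosing: 6.5 µM single dose. Times: 30-min compound, 1-h challenge, 1-h detection, room temperature. Technique: TR-FRET with Eu-cAMP and labeled anti-cAMP, 671 nm. Replication: singlicate.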
# Efflux pump mplx: inhibitors of Candida efflux pumps in yeast, primary screen, S. cerevisiae, Nile Red, multiplex. S. cerevisiae Candida pump triplex. inhibition, % at 10 µM. hit rate 0.44% among 330,000. AID 485275, 2010;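 active = plate passing quality check with inhibition over a set limit, or well fluorescence over plate mean plus 4 SD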;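 also: Nile Red retained in pooled yeast measured as flow cytometry median fluorescence; 0% = buffer negative control and 100% = Enniatin B positive control; higher means more Nile Red kept so more efflux inhibition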
# Yeast cmpd fluor: flagged as fluorescent in efflux inhibitor counter-screen | shares compounds with Efflux pump mplx | S. cerevisiae AD/pABC3, compound fluorescence, flow cytometry | fluorescence ratio to DMSO, % at 10 µM | hit rate 4% among 1,700 | AID 588517;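 active = fluorescence ratio to DMSO above its plate's cutoff, the plate mean ratio plus 5 SD, cut at about 210% in these data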;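 also: unstained yeast with no Nile Red so the signal is compound autofluorescence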
# CaMdr1 efflux inh: inhibitors of Candida albicans Mdr1 efflux, confirmation, flow cytometry, singleplex, Cherry Pick1 set. shares compounds with Efflux pump mplx. inhibition, % at 10 µM. AID 588518, 2011. hit rate 1% among 1,700. S. cerevisiae AD/CaMDR1, Nile Red efflux; in the data active = inhibition above about 26%;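 also: 0% = DMSO vehicle and 100% = reference inhibitor; higher means more Nile Red retained so more efflux inhibition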
# Cdr2 pump inh: inhibitors of Candida albicans Cdr2 efflux pump, confirmation, S. cerevisiae AD/CaCDR2, flow cytometry, cherry pick 1, singleplex. Nile Red retention ratio vs DMSO, % at 10 µM. Nile Red retention. hit rate 4% among 1,700. AID 588520, 2011. shares compounds with Efflux pump mplx; in the data active = Nile Red retention ratio vs DMSO above about 190%;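 also: higher ratio means more blocking of Cdr2 efflux of the dye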
# CaCdr1 efflux inh: inhibitors of Candida albicans Cdr1 efflux pump, confirmation, S. cerevisiae AD/CaCDR1, flow cytometry, cherry pick 1, singleplex; hit rate 1% among 1,700; Nile Red efflux; shares compounds with Efflux pump mplx; inhibition, % at 10 µM;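 active = inhibition above the screen-wide mean plus twice its standard deviation, cut at about 32% in these data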
# * = called active by the depositor; ? = inconclusive; . = no result shown; ! = not confirmed by another sample. An excerpt weighted towards active compounds, which were near 2.9% of everything screened.
SMILES,Calb FLC,GalR3 antag,H9c2 TAG inh,MC4R ag barr,MC4R antag cAMP,Efflux pump mplx,others
CCCCCn1c(=O)c(C(=O)NCc2ccncc2)c(O)c2ccccc21,84.4*,-1.2,-6.6,0.1,1.4,0.0,
CCN(CC)c1ccc(/C=C2\C(=O)NC(=O)N(Cc3ccco3)C2=O)cc1,-2.6,-5.0,.,-4.3,12.9,0.5*,Yeast cmpd fluor=82.2;CaMdr1 efflux inh=0.3;Cdr2 pump inh=101.7;CaCdr1 efflux inh=-0.2
O=C(NC1CN2CCC1CC2)c1ccc(Cl)cc1 (centres undefined),.,-0.4,.,.,.,.,
C=CC1CN2CCC1CC2c1[nH]c2ccccc2c1CCO (centres undefined),-4.3,-12.0,.,-0.6,2.0,12.6*,Yeast cmpd fluor=88.7;CaMdr1 efflux inh=0.1;Cdr2 pump inh=97.5;CaCdr1 efflux inh=-0.3
CC(C(=O)Nc1ccc(Br)cc1C(=O)c1ccccc1)N1CCCCC1 (centres undefined),20.8,-3.0,.,1.0,4.7,-0.1,
Cc1cc(N2CCNC[C@H]2C)ccc1N1CC[C@@H](O)C1,.,-4.8,.,.,.,.,
COc1ccc2[nH]c(C)c(CCNCc3cc(OC)c(OC)c(OC)c3)c2c1,-3.2,-5.1,4.1,1.1,11.7,0.0,
C[C@@H]1CC[C@@]2(NC1)O[C@H]1C[C@H]3[C@@H]4CC=C5C[C@@H](O)CC[C@]5(C)[C@H]4CC[C@]3(C)[C@H]1[C@@H]2C,78.6*,.,.,0.1,12.7,-0.1,
C[C@H]1CNCCN1c1ccc(N2CC[C@H](O)C2)c(C#N)c1,.,-7.0,.,.,.,.,
C[C@@H]1O[C@@H](O[C@H]2C[C@@H](O)[C@]3(CO)[C@H]4[C@H](O)C[C@]5(C)[C@@H](C6=CC(=O)OC6)CC[C@]5(O)[C@@H]4CC[C@]3(O)C2)[C@H](O)[C@H](O)[C@H]1O,.,.,0.7,34.7*,-3.6,.,
COc1ccc(C2=NCC(=O)N(CC(=O)NCc3ccco3)c3sc4c(c32)CCCC4)cc1,16.3,2.9,.,1.8,-10.9,0.8*,Yeast cmpd fluor=113.2;CaMdr1 efflux inh=0.3;Cdr2 pump inh=99.6;CaCdr1 efflux inh=0.3
C[C@]12CCC3C(CCC4=CC(O)CC[C@@]43/C=N/O)C1(O)CCC2C1=CC(=O)OC1 (some centres undefined),2.3,15.2*,.,39.0*,0.3,20.3*,Yeast cmpd fluor=102.2;CaMdr1 efflux inh=-0.3;Cdr2 pump inh=100.1;CaCdr1 efflux inh=-0.1
COc1cc2c3c(c1OC)Oc1ccc(cc1)C[C@H]1c4c(cc(OC)c(OC)c4Oc4ccc(cc4)C[C@@H]3N(C)CC2)CCN1C,.,-6.6,86.5*,-1.3,5.5,-0.2,
COc1ccc2c(c1)/C(=C/c1cnc[nH]1)C(=O)N2,.,1.9,47.6,-2.3,-20.6,0.8*,Yeast cmpd fluor=105.7;CaMdr1 efflux inh=0.1;Cdr2 pump inh=93.2;CaCdr1 efflux inh=0.0
COC(=O)C1=C(c2cccc(C#N)c2)C[C@@H]2CC[C@H]1N2C(=O)NCC1CC1,.,2.3,8.3,0.6,7.7,2.5*,Yeast cmpd fluor=100.0;CaMdr1 efflux inh=-0.1;Cdr2 pump inh=104.2;CaCdr1 efflux inh=-0.1
COc1ccc(NC(=O)N2CCC3(CC2)OCCO3)cc1OC,10.1,-9.7,.,-0.2,-7.2,11.1*,Yeast cmpd fluor=103.0;CaMdr1 efflux inh=-0.1;Cdr2 pump inh=108.0;CaCdr1 efflux inh=-0.1
O=[N+]([O-])c1cc(Cl)c(O)c(-[n+]2c(-c3ccccc3)cc(-c3ccccc3)cc2-c2ccccc2)c1,-2.0,-10.3,.,-1.9,-2.3,0.1,
COC1CCC(OC2CC(C3(C)CCC4(CC(O)C(C)C(C(C)/C=C(\C)C(=O)C(C)CC(C)C(=O)O)O4)O3)OC3(OC(C4OC(O)(CO)C(C)CC4C)CC3C)C2C)OC1C (centres undefined),.,-6.0,97.4*,19.5*,8.0,.,
O=c1[nH]c(=O)n(CC2CCCO2)c(O)c1/C=C1\C=Nc2ccccc21 (centres undefined),-1.9,7.9,5.5,-0.3,-11.0,2.6*!,Yeast cmpd fluor=103.0;CaMdr1 efflux inh=-0.2;Cdr2 pump inh=89.3;CaCdr1 efflux inh=0.3
CC12CC[C@H]3[C@@H](CCC4(O)C[C@H](O)CCC34/C=N/NC(=O)c3ccccc3Cl)C1(O)CCC2C1=CC(=O)OC1 (some centres undefined),4.6,2.5,6.1,-0.6,3.9,0.2,
Nc1ccc2ccc3cccc[n+]3c2c1,-0.2,-8.2,.,-0.3,-5.6,3.8*,Yeast cmpd fluor=272.0*;CaMdr1 efflux inh=3.9;Cdr2 pump inh=184.9*;CaCdr1 efflux inh=2.6
C=CCN1CC[C@]23c4c5ccc(O)c4OC2C(=O)CC[C@@]3(O)[C@H]1C5 (some centres undefined),.,4.1,.,.,.,.,
Cc1ccc(-c2cc(-c3ccc(C)cc3)[n+](-c3ccc(C(=O)[O-])cc3)c(-c3ccc(C)cc3)c2)cc1,37.5,-1.1,-15.4,0.4,-0.3,0.0,
C/C(=N\N1CCCCC1)c1c(O)[nH]c(=O)[nH]c1=O,1.6,3.7,-9.1,-2.3,2.9,16.4*,Yeast cmpd fluor=111.1;CaMdr1 efflux inh=-0.1;Cdr2 pump inh=103.0;CaCdr1 efflux inh=0.1
c1ccc(-c2cc(-c3ccccc3)[n+](-c3ccccc3)c(-c3ccccc3)c2)cc1,?,-8.3,40.4,3.2,6.5,0.0,
SMILES,Calb FLC,GalR3 antag,H9c2 TAG inh,MC4R ag barr,MC4R antag cAMP,Efflux pump mplx,others
Cc1cc2c(C(C)C)c(O)c(O)c(C=O)c2c(O)c1-c1c(C)cc2c(C(C)C)c(O)c(O)c(C=O)c2c1O,.,.,-0.8,9.5*,14.0,.,
CCc1ccc2c(CN3CC=C(c4ccccc4)CC3)cc(=O)oc2c1,-11.0,-9.5,.,-2.5,-3.2,10.2*,Yeast cmpd fluor=107.2;CaMdr1 efflux inh=-0.1;Cdr2 pump inh=100.7;CaCdr1 efflux inh=-0.1
COc1cc(CCN)c(OC)cc1C,.,-9.4,.,.,.,.,
COC(=O)C1C(c2ccc(I)cc2)CC2CCC1N2C (centres undefined),.,-2.3,.,.,.,.,
Cc1cccc(C2=NCC(=O)N(CC(=O)NCc3ccco3)c3sc4c(c32)CCCC4)c1,20.7,-1.7,.,0.6,7.5,0.1,
c1ccc2c3c([nH]c2c1)C1(CCNCC1)NCC3,23.1,-0.6,45.2,3.2,8.8,-0.2,
